The values that follow come from ChEMBL document CHEMBL1126824, “Discovery of a novel class of potent HIV-1 protease inhibitors containing the (R)-(hydroxyethyl)urea isostere” (J Med Chem, 1993).

Assay [1] has as its target T1, Human immunodeficiency virus type 1 protease (Human immunodeficiency virus 1, UniProt Q72874). Description: Inhibition of HIV-1 Protease. An outline of the steps:
(§1)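 Continuous fluorometric HIV-1 protease assay. Substrate 2-(aminobenzoyl)-Thr-Ile-Nle-Phe(p-NO₂)-Gln-ArgNH₂ (Km = 37 μM). MVT-101 (Ac-Thr-Ile-Nle[CH₂NH]Nle-Gln-ArgNH₂) served as positive control. IC₅₀ values were determined from inhibition of substrate cleavage; compounds giving under 50% inhibition at 10 μM were flagged.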

The target in assay [2] is Human immunodeficiency virus type 1 protease (Human immunodeficiency virus 1) (UniProt Q72874). Description: Inhibition of HIV-1 Protease. Set-up: concentration or dose not given beside the values. To be noted: concentration not given here. An outline of the steps:
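Continuous fluorometric cleavage of 2-(aminobenzoyl)-Thr-Ile-Nle-Phe(p-NO2)-Gln-ArgNH2 (Km = 37 μM); IC50 determined, with MVT-101 (Ac-Thr-Ile-Nle[CH2NH]Nle-Gln-ArgNH2) as positive control.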

For another assay, the system named is CEM (Homo sapiens). Description: Toxic dose required for 50% in uninfected cells.
The target of assay [3] is T1, Human immunodeficiency virus type 1 protease. Description: Compounds were tested for their concentration to inhibit the HIV-1 Protease. An outline of the steps:
as §1

The IC50 is the concentration needed to halve the response being measured. As usually defined, the inhibition is how much of the control response was suppressed.

With `CCCCNC(=O)N(CC(C)C)C[C@@H](O)[C@H](Cc1ccccc1)NC(=O)[C@H](CC(N)=O)NC(=O)OCc1ccccc1`, it took 940 nM to reach half-maximal inhibition in assay [1] (IC50).
Turning to `CC(C)(C)NC(=O)N(CC1CCCCC1)C[C@@H](O)[C@H](Cc1ccccc1)NC(=O)[C@H](CC(N)=O)NC(=O)c1ccc2ccccc2n1`, half-maximal inhibition in assay [1] (IC50) required 5 nM.
On the same count and under the same terms, with `CCCNC(=O)N(CC(C)C)C[C@@H](O)[C@H](Cc1ccccc1)NC(=O)[C@H](CC(N)=O)NC(=O)OCc1ccccc1` the figure was 518 nM.
On to `CCCCNC(=O)N(CC(C)C)C[C@H](O)[C@H](Cc1ccccc1)NC(=O)[C@H](CC(N)=O)NC(=O)OCc1ccccc1`, for which the inhibition in assay [2] was less than 50%.
In assay [1], `CCCC[C@@H](CN[C@@H](CCCC)C(=O)N[C@@H](CCC(N)=O)C(=O)N[C@@H](CCCNC(=N)N)C(N)=O)NC(=O)[C@@H](NC(=O)[C@@H](NC(C)=O)[C@@H](C)O)[C@@H](C)CC` returned an IC50 of 1900 nM.
The same measure, in the same setting: the value for `CC(C)CN(C[C@@H](O)[C@H](Cc1ccccc1)NC(=O)[C@H](CC(N)=O)NC(=O)OCc1ccccc1)C(=O)NC(C)(C)C` was 35 nM; that for `CC(C)(C)NC(=O)N(Cc1ccncc1)C[C@@H](O)[C@H](Cc1ccccc1)NC(=O)[C@H](CC(N)=O)NC(=O)OCc1ccccc1` was 105 nM.
In assay [2], `CNC(=O)N(C)C[C@H](O)[C@H](Cc1ccccc1)NC(=O)[C@H](CC(N)=O)NC(=O)OCc1ccccc1` came in with an inhibition of less than 50%.
On the same count and under the same terms, with `CNC(=O)N(C)C[C@@H](O)[C@H](Cc1ccccc1)NC(=O)[C@H](CC(N)=O)NC(=O)OCc1ccccc1` the figure was less than 50%.
Compound `CC(C)CCN(C[C@@H](O)[C@H](Cc1ccccc1)NC(=O)[C@H](CC(N)=O)NC(=O)c1ccc2ccccc2n1)C(=O)NC(C)(C)C` came in with a TD50 in the assay on CEM (Homo sapiens) of 50 µM. In assay [1], this compound registered a concentration for half-maximal inhibition (IC50) of 3 nM.
As for `CNC(=O)N(CC(C)C)C[C@H](O)[C@H](Cc1ccccc1)NC(=O)[C@H](CC(N)=O)NC(=O)OCc1ccccc1`, the inhibition in assay [2] is less than 50%.
`CC(C)CCN(C[C@@H](O)[C@H](Cc1ccccc1)NC(=O)[C@H](CC(N)=O)NC(=O)OCc1ccccc1)C(=O)NC(C)(C)C`: the 50% inhibitory concentration (IC50) in assay [1] stood at 13 nM.
As to `CC(C)(C)NC(=O)N(Cc1ccccc1)C[C@@H](O)[C@H](Cc1ccccc1)NC(=O)[C@H](CC(N)=O)NC(=O)c1ccc2ccccc2n1`, the TD50 with CEM (Homo sapiens) was determined as 700 µM. The compound also returned an IC50 in assay [1] of 3 nM.
The corresponding values for `CC(C)CN(C[C@@H](O)[C@H](Cc1ccccc1)NC(=O)[C@H](CC(N)=O)NC(=O)c1ccc2ccccc2n1)C(=O)NC(C)(C)C` [TELINAVIR] are 50 µM and 6 nM.
As to `CNC(=O)N(CC(C)C)C[C@@H](O)[C@H](Cc1ccccc1)NC(=O)[C@H](CC(N)=O)NC(=O)OCc1ccccc1`, the 50% inhibitory concentration (IC50) in assay [3] came to 1500 nM.
Regarding `CC(C)CN(C[C@H](O)[C@H](Cc1ccccc1)NC(=O)[C@H](CC(N)=O)NC(=O)c1ccc2ccccc2n1)C(=O)NC(C)(C)C`, in assay [1], the half-inhibitory concentration (IC50) amounted to 10000 nM.
Compound `CCCCNC(=O)N(C)C[C@H](O)[C@H](Cc1ccccc1)NC(=O)[C@H](CC(N)=O)NC(=O)OCc1ccccc1` gave an inhibition in assay [2] of less than 50%.
Turning to `C[C@H](c1ccccc1)N(C[C@@H](O)[C@H](Cc1ccccc1)NC(=O)[C@H](CC(N)=O)NC(=O)OCc1ccccc1)C(=O)NC(C)(C)C`, in assay [1], it took 6500 nM to reach half-maximal inhibition (IC50).
As to `CC(C)(C)NC(=O)N(CC1CCCCC1)C[C@@H](O)[C@H](Cc1ccccc1)NC(=O)[C@H](CC(N)=O)NC(=O)OCc1ccccc1`, the IC50 in assay [1] was determined as 29 nM.
On the same count and under the same terms, with `C[C@@H](c1ccccc1)N(C[C@@H](O)[C@H](Cc1ccccc1)NC(=O)[C@H](CC(N)=O)NC(=O)OCc1ccccc1)C(=O)NC(C)(C)C` the figure was 5100 nM; with `CCCCNC(=O)N(CC(C)C)C[C@@H](O)[C@H](Cc1ccccc1)NC(=O)[C@H](CC(N)=O)NC(=O)c1ccc2ccccc2n1`, 126 nM; with `CC(C)CN(C[C@H](O)[C@H](Cc1ccccc1)NC(=O)[C@H](CC(N)=O)NC(=O)OCc1ccccc1)C(=O)NC(C)(C)C`, 54000 nM.
Still for that read-out and setting: the value for `CC(C)(C)NC(=O)N(Cc1ccccc1)C[C@@H](O)[C@H](Cc1ccccc1)NC(=O)[C@H](CC(N)=O)NC(=O)OCc1ccccc1` was 19 nM.
For `CCCCNC(=O)N(C)C[C@@H](O)[C@H](Cc1ccccc1)NC(=O)[C@H](CC(N)=O)NC(=O)OCc1ccccc1`, in assay [2], the inhibition is less than 50%.
Turning to `CCNC(=O)N(CC(C)C)C[C@@H](O)[C@H](Cc1ccccc1)NC(=O)[C@H](CC(N)=O)NC(=O)OCc1ccccc1`, the IC50 in assay [1] was determined as 330 nM.
In assay [1], `CC(C)CN(C[C@@H](O)[C@H](Cc1ccccc1)NC(=O)[C@H](CC(N)=O)NC(=O)OCc1ccccc1)C(=O)NC(C)C` yielded a concentration for half-maximal inhibition (IC50) of 260 nM.
For the compound `CC(C)(C)NC(=O)N(Cc1ccncc1)C[C@@H](O)[C@H](Cc1ccccc1)NC(=O)[C@H](CC(N)=O)NC(=O)c1ccc2ccccc2n1`, the TD50 in the assay on CEM (Homo sapiens) was found to be 300 µM. The compound further displayed an IC50 in assay [1] of 19 nM.
